pIC50, pKi: −log10 of the molar value.
Legend:
[1] = target: T1, Kappa-type opioid receptor (Homo sapiens, UniProt P41145); assay: Antagonist activity at human kappa opioid receptor assessed as inhibition of dynorphin A-induced [35S]GTPgammaS binding; assay type: functional
[2] = target: T1, Kappa-type opioid receptor; assay: Binding affinity to kappa opioid receptor
[3] = target: Delta-type opioid receptor (Homo sapiens, UniProt P41143); assay: Antagonist activity at human delta opioid receptor assessed as inhibition of SNC80-stimulated [35S]GTPgammaS binding; assay type: functional
Mu-type opioid receptor = Mu-type opioid receptor (Homo sapiens, UniProt P35372); assay: Antagonist activity at human mu opioid receptor assessed as inhibition of DAMGO-stimulated [35S]GTPgammaS binding; assay type: functional
[4] = Intrinsic clearance in rat liver microsomes; assay type: ADME, Microsome
Outline: (§1)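 Standard liver microsomal stability protocol using human or rat liver microsomes; intrinsic clearance expressed per mg microsomal protein per minute.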

Plasma = assay: Fraction unbound in rat plasma; assay type: ADME, cell-free
[5] = Apparent permeability from apical to basolateral side of MDCK cells expressing MDR1; assay type: ADME, cell-based, Canis lupus familiaris; conditions: dog
Outline: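 MDCK cells stably expressing human MDR1 P-glycoprotein grown as monolayer; apical-to-basolateral transport rate reported in nm/s.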

[6] = Intrinsic clearance in human liver microsomes; assay type: ADME, Microsome; outline: as §1
[7] = target: Voltage-gated inwardly rectifying potassium channel KCNH2 (Homo sapiens, UniProt Q12809)
[8] = Half life in Sprague-Dawley rat at 2 umol/kg, iv; assay type: ADME, organism-based; conditions: in vivo
Rattus norvegicus = assay: Antidiuretic activity against U50488-induced diuresis in sc dosed Sprague-Dawley rat; assay type: functional; conditions: Urine, read-out: ID50 (the source's name)
[9] = Oral bioavailability in Sprague-Dawley rat at 6 umol/kg, po; assay type: ADME, organism-based; conditions: in vivo
[10] = Ratio of drug level in brain to plasma in Sprague-Dawley rat at 5 umol/kg, iv; assay type: ADME, organism-based; conditions: brain and plasma, read-out: BPR
Outline: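 Total brain and plasma concentrations measured 2 h after a 5 µmol/kg intravenous infusion in rats; brain/plasma ratio calculated.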

[11] = Clearance in Sprague-Dawley rat at 2 umol/kg, iv; assay type: ADME, organism-based; conditions: in vivo
[12] = Volume of distribution at steady state in Sprague-Dawley rat at 2 umol/kg, iv; assay type: ADME, organism-based; conditions: in vivo, read-out: Vdss

Voltage-gated inwardly rectifying potassium channel KCNH2, sequence (Q12809 whole entry): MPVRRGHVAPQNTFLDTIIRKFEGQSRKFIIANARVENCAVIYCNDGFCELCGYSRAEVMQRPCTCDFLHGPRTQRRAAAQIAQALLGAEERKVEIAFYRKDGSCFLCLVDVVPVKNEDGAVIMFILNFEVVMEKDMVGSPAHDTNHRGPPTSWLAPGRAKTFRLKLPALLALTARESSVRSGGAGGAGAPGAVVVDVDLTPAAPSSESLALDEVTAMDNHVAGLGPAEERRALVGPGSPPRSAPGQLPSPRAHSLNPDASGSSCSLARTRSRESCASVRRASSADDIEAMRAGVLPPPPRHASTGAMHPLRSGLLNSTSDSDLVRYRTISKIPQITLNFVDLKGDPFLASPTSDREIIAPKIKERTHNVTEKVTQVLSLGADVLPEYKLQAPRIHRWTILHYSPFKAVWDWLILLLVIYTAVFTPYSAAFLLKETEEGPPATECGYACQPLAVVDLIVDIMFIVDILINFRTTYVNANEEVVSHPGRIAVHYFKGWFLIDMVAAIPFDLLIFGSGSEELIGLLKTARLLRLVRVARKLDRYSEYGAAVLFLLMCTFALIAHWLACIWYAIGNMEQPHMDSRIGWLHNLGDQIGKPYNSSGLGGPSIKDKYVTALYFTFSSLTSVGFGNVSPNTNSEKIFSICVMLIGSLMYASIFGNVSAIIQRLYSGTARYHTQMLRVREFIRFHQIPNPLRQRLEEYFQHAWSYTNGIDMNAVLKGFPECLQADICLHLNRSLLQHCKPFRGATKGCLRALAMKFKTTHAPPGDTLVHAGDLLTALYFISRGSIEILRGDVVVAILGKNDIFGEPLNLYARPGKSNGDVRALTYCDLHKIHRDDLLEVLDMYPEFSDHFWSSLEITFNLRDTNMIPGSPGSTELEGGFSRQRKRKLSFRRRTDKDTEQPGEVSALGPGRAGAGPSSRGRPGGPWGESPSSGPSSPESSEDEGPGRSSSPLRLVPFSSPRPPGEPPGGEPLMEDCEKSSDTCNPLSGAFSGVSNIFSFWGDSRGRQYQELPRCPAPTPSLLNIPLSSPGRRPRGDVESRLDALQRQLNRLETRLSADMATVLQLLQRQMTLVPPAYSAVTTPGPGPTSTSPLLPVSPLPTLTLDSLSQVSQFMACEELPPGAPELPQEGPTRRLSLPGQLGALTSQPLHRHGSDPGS
Delta-type opioid receptor, sequence (P41143 whole entry): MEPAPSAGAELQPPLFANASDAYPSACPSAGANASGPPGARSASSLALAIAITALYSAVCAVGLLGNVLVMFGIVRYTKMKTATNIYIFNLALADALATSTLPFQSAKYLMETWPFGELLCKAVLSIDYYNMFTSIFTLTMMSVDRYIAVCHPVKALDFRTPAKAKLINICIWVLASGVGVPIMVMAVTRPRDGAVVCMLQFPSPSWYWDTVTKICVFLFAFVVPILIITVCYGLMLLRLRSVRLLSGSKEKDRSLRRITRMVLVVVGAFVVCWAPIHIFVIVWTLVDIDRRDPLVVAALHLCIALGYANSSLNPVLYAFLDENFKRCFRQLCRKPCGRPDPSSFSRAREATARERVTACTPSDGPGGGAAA
Mu-type opioid receptor, sequence (P35372 whole entry): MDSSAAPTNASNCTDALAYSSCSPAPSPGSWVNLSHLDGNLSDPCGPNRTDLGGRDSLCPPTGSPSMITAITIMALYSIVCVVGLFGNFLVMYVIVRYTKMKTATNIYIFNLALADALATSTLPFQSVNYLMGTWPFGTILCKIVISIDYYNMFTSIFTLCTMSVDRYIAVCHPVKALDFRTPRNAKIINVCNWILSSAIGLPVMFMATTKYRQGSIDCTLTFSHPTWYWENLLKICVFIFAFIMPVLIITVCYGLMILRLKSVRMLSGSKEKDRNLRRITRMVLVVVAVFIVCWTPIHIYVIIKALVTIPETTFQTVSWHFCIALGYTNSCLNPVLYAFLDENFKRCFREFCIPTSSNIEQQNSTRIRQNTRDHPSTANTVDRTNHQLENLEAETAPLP
T1 sequence (P41145 whole entry): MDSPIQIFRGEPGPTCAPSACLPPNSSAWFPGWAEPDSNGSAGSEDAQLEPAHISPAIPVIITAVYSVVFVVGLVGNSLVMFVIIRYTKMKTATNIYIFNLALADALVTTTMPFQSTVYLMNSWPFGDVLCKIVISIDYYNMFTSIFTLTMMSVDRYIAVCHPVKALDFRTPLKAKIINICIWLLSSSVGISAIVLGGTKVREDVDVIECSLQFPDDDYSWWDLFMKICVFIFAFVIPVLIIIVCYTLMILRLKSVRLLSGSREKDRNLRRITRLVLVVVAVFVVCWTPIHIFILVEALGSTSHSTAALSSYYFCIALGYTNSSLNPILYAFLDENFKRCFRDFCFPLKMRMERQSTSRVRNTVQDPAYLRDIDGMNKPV

Work on `Cc1ccc([C@@H](C)N2[C@@H]3CC[C@H]2C[C@H](Oc2cccc(C(N)=O)c2)C3)s1` yielded a pIC50 [1] of 6.95.
`NC(=O)c1cccc(OC2CCN(CC3CC3)CC2)c1` showed a pKi [2] of 6.84 and a pIC50 [1] of 4.55.
For `NC(=O)c1cccc(O[C@@H]2C[C@H]3CC[C@@H](C2)N3Cc2cccnc2)c1`, the pIC50 [1] was 6.37, the pIC50 [3] was under 4.66 and the pIC50 (Mu-type opioid receptor) was 5.54.
Molecule `C[C@@H](c1ccccc1)N1[C@@H]2CC[C@H]1C[C@H](Oc1cccc(C(N)=O)c1)C2` has a pIC50 [1] of 4.69 and a pIC50 (Mu-type opioid receptor) of under 4.52.
With `NC(=O)c1cccc(O[C@@H]2C[C@H]3CC[C@@H](C2)N3C2CCCc3ccccc32)c1` (stereo partly specified) the pIC50 [1] was 5.66 and the pIC50 (Mu-type opioid receptor) was 4.64.
`NC(=O)c1cccc(OC2CCN(Cc3ccccc3)CC2)c1` gave a pKi [2] of 7.12, a pIC50 [1] of 6.23 and a pIC50 [3] of under 4.52. It also gave a pIC50 (Mu-type opioid receptor) of under 4.52.
In the case of `Cn1cc(CN2[C@@H]3CC[C@H]2C[C@H](Oc2cccc(C(N)=O)c2)C3)cn1`, the pIC50 [1] was 6.28, the pIC50 [3] was under 4.56 and the pIC50 (Mu-type opioid receptor) was 5.03.
In the case of `Cc1ccc([C@@H](C)N2[C@@H]3CC[C@H]2C[C@H](Oc2cccc(C(N)=O)c2)C3)cn1`, the microsomal CLint [4] was 14 µL/min/mg, the PPB (Plasma) was 81% and the Papp A→B [5] was 9.1 ×10⁻⁶ cm/s. The microsomal CLint [6] was under 4 µL/min/mg.
With `NC(=O)c1cccc(O[C@@H]2C[C@H]3CC[C@@H](C2)N3Cc2cccs2)c1` the pIC50 [1] was 6.67, the pIC50 [3] was under 4.52 and the pIC50 (Mu-type opioid receptor) was 5.03. The pIC50 [7] was 6.37.
For `NC(=O)c1cccc(O[C@@H]2C[C@H]3CC[C@@H](C2)N3CC2CC2)c1`, the pIC50 [1] was 5.17, the pIC50 [3] was under 4.52 and the pIC50 (Mu-type opioid receptor) was under 4.52.
Molecule `Cc1ccc(CN2[C@@H]3CC[C@H]2C[C@H](Oc2cccc(C(N)=O)c2)C3)o1` has a pIC50 [1] of 6.41, a pIC50 [3] of 4.66 and a pIC50 (Mu-type opioid receptor) of 4.96.
In the case of `NC(=O)c1cccc(O[C@@H]2C[C@H]3CC[C@@H](C2)N3Cc2ccc3c(c2)OCO3)c1`, the pIC50 [1] was 7.96, the pIC50 [3] was 5.31 and the pIC50 (Mu-type opioid receptor) was 6.51.
In the case of `CC(C)[C@@H](CN1CC[C@@](C)(c2cccc(O)c2)[C@@H](C)C1)NC(=O)[C@H]1Cc2ccccc2CN1`, the pKi [2] was 9.52, the pIC50 [1] was 9.30 and the pIC50 [3] was 5.89. For the same molecule, the pIC50 (Mu-type opioid receptor) was 7.39.
Molecule `NC(=O)c1cccc(O[C@@H]2C[C@H]3CC[C@@H](C2)N3CCc2ccccc2)c1` has a pIC50 [1] of 6.12, a pIC50 [3] of 5.67 and a pIC50 (Mu-type opioid receptor) of 6.37.
In the case of `NC(=O)c1cccc(O[C@@H]2C[C@H]3CC[C@@H](C2)N3CC(=O)N2CCCC2)c1`, the pIC50 [1] was 5.47, the pIC50 [3] was under 4.52 and the pIC50 (Mu-type opioid receptor) was 4.68. It also gave a pIC50 [7] of under 4.48.
For `Cc1ccc(C(C)N2[C@@H]3CC[C@H]2C[C@H](Oc2cccc(C(N)=O)c2)C3)s1` (stereo partly specified), the pIC50 [1] was 6.45.
With `CS(=O)(=O)Cc1ccc(CN2[C@@H]3CC[C@H]2C[C@H](Oc2cccc(C(N)=O)c2)C3)cc1` the pIC50 [1] was 7.41, the pIC50 [3] was 5.27 and the pIC50 (Mu-type opioid receptor) was 6.24.
`NC(=O)c1cccc(O[C@@H]2C[C@H]3CC[C@@H](C2)N3CCCc2ccccc2)c1` gave a pIC50 [1] of 6.47, a pIC50 [3] of 5.40 and a pIC50 (Mu-type opioid receptor) of 6.18.
Molecule `NC(=O)c1cccc(O[C@@H]2C[C@H]3CC[C@@H](C2)N3Cc2ccccn2)c1` has a pIC50 [1] of 5.50, a pIC50 [3] of under 4.52 and a pIC50 (Mu-type opioid receptor) of 4.72. The pIC50 [7] was 5.72.
Work on `NC(=O)c1cccc(O[C@@H]2C[C@H]3CC[C@@H](C2)N3Cc2ccncc2)c1` yielded a pIC50 [3] of under 4.61.
Work on `O=C(Nc1cccc(NC(=O)c2cccc(N3CCOCC3)c2)c1)c1cccc(OC2CCN(CC3CC3)CC2)c1` yielded a pKi [2] of 9.30, a pIC50 [1] of 7.11 and a pIC50 [3] of under 4.52. For the same molecule, the pIC50 (Mu-type opioid receptor) was under 4.52 and the Papp A→B [5] was under 1 ×10⁻⁶ cm/s.
For `NC(=O)c1cccc(O[C@@H]2C[C@H]3CC[C@@H](C2)N3CC(=O)Nc2ccccc2)c1`, the pIC50 [1] was 6.46, the pIC50 [3] was 5.57 and the pIC50 (Mu-type opioid receptor) was 6.60. For the same molecule, the pIC50 [7] was 6.14.
Work on `Cc1ccccc1C(C)N1[C@@H]2CC[C@H]1C[C@H](Oc1cccc(C(N)=O)c1)C2` (stereo partly specified) yielded a pIC50 [1] of 6.07 and a pIC50 (Mu-type opioid receptor) of 4.78.
`Cc1ccc(CN2[C@@H]3CC[C@H]2C[C@H](Oc2cccc(C(N)=O)c2)C3)s1` gave a half-life [8] of 1 h, an ED50 (Rattus norvegicus) of 0.006 µmol/kg and a microsomal CLint [4] of 379 µL/min/mg. It also gave a bioavailability [9] of 1.7%, a Kp [10] of 4 and a clearance [11] of 113 mL/min/kg. It also gave a PPB (Plasma) of 50%, a Papp A→B [5] of 13 ×10⁻⁶ cm/s and a microsomal CLint [6] of 31 µL/min/mg. It also gave a Vd [12] of 5.1 L/kg.
In the case of `Cc1ccc(CN2[C@@H]3CC[C@H]2C[C@H](Oc2cccc(C(N)=O)c2)C3)cc1`, the pIC50 [1] was 7.31, the pIC50 [3] was 4.96 and the pIC50 (Mu-type opioid receptor) was 6.32.
In the case of `COc1cccc([C@@H](C)N2[C@@H]3CC[C@H]2C[C@H](Oc2cccc(C(N)=O)c2)C3)c1`, the pIC50 [1] was 7.34 and the pIC50 (Mu-type opioid receptor) was 5.98.
For `CN1[C@@H]2CC[C@H]1C[C@H](Oc1cccc(C(N)=O)c1)C2`, the pIC50 [1] was 4.90.
With `NC(=O)c1cccc(O[C@@H]2C[C@H]3CC[C@@H](C2)N3C2(c3ccccc3)CC2)c1` the pIC50 [1] was 4.62 and the pIC50 (Mu-type opioid receptor) was under 4.52.
`NC(=O)c1cccc(O[C@@H]2C[C@H]3CC[C@@H](C2)N3C2CCCCC2)c1` gave a pIC50 [1] of 5.95 and a pIC50 (Mu-type opioid receptor) of 5.03.
`CC(c1ccccc1)N1[C@@H]2CC[C@H]1C[C@H](Oc1cccc(C(N)=O)c1)C2` (stereo partly specified) gave a pIC50 [1] of 6.00 and a pIC50 (Mu-type opioid receptor) of 4.70.
For `Cc1ccccc1CN1[C@@H]2CC[C@H]1C[C@H](Oc1cccc(C(N)=O)c1)C2`, the pIC50 [3] was under 4.52 and the pIC50 (Mu-type opioid receptor) was 4.76.
Molecule `CC(C)(c1ccccc1)N1[C@@H]2CC[C@H]1C[C@H](Oc1cccc(C(N)=O)c1)C2` has a pIC50 [1] of 4.88.
Molecule `C[C@H](c1ccnc(Cl)c1)N1[C@@H]2CC[C@H]1C[C@H](Oc1cccc(C(N)=O)c1)C2` has a pIC50 [1] of 6.51 and a pIC50 (Mu-type opioid receptor) of 4.64.
Work on `CC(c1ccncc1)N1[C@@H]2CC[C@H]1C[C@H](Oc1cccc(C(N)=O)c1)C2` (stereo partly specified) yielded a pIC50 (Mu-type opioid receptor) of under 4.52.
For `NC(=O)c1cccc(O[C@@H]2C[C@H]3CC[C@@H](C2)N3CC2CCCCC2)c1`, the half-life [8] was 1 h, the microsomal CLint [4] was 196 µL/min/mg and the bioavailability [9] was 1.8%. For the same molecule, the Kp [10] was 5, the clearance [11] was 184 mL/min/kg and the Papp A→B [5] was 8.3 ×10⁻⁶ cm/s. It also gave a microsomal CLint [6] of under 4 µL/min/mg and a Vd [12] of 9.5 L/kg.
Molecule `C[C@H](c1ccccc1)N1[C@@H]2CC[C@H]1C[C@H](Oc1cccc(C(N)=O)c1)C2` has a pIC50 [1] of 6.17 and a pIC50 (Mu-type opioid receptor) of under 4.61.
